# ChEMBL document CHEMBL1275496, “In vivo pharmacodynamic target investigation for micafungin against Candida albicans and C. glabrata in a neutropenic murine candidiasis model” (Antimicrob Agents Chemother, 2008)
# *1 amine or outer side, *2 acyl side, *3 side chain or, on linkers, in order; H or OH if unused. Where a SMILES comes first, the peptide text is derived from it. Bridges are numbered along the chain shown (N, C = ends). [ ]: non-standard residue; d: D form. The star is where a group is joined. hTyr(3S-OH,4S-OH,3'-OSO3H) = N[C@H](C(=O)O)[C@H](O)[C@@H](O)c1ccc(O)c(OS(=O)(=O)O)c1; Orn(4R-OH,5R-OH) = O=C([C@H](C[C@@H](O)[C@@H](O)N[*:3])N[*:1])[*:2]; Pro(3S-OH,4S-Me) = C[C@H]1CN[C@H](C(=O)O)[C@H]1O; X1 = CCCCCOc1ccc(-c2cc(-c3ccc(C(=O)*)cc3)no2)cc1; Gln(3R-OH) = NC(=O)C[C@@H](O)[C@H](N)C(=O)O; Hyp = O=C(O)[C@@H]1C[C@@H](O)CN1
# Legend:
# [1] = Ratio of fAUC in ICR/Swiss neutropenic mouse at static dose of 9.25 mg/kg, ip after 24 hrs to MIC for Candida glabrata isolate 37661; assay type: functional; settings: route intraperitoneal
# [2] = test system: Nakaseomyces glabratus; test: Fungistatic activity against Candida glabrata isolate 5592 infected in ICR/Swiss neutropenic mouse after 24 hrs; assay type: functional
# Method in brief: (§1)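 Neutropenic female ICR/Swiss mice received cyclophosphamide sc at 150 mg/kg on day −4, 100 mg/kg on day −1 and 100 mg/kg on day +2. Mice were infected iv via the tail vein, and ip micafungin in 0.15 M NaCl started 2 h later. Six dose levels from 0.078 to 80 mg/kg/24 h were given q24h for 4 days, 3 mice per dose. Kidney CFU were counted at 96 h. The static dose was derived from a sigmoid Emax (Hill) fit.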
# [3] = Cmax in Candida infected ICR/Swiss neutropenic mouse at 80 mg/kg, ip; assay type: ADME, organism-based; design: dose 80 mg/kg, route intraperitoneal; settings: in vivo
# Method in brief: (§2)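 Single intraperitoneal micafungin doses (80, 20, 5 mg/kg in 0.2 ml, 0.15 M NaCl) given to infected neutropenic mice. Serum was taken from 3 mice per time point at 1, 2, 4, 6, 8, 12, 24 and 48 h. Drug was measured by microbiologic assay with C. albicans K1 (LLOQ 0.12 μg/ml). Noncompartmental analysis; half-life by nonlinear least squares; AUC by trapezoidal rule.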
# [4] = Ratio of fAUC in ICR/Swiss neutropenic mouse at static dose of 2.4 mg/kg, ip after 24 hrs to MIC for Candida glabrata isolate 35315; assay type: functional; settings: route intraperitoneal
# [5] = Ratio of AUC in ICR/Swiss neutropenic mouse at static dose of 0.06 mg/kg, ip after 24 hrs to MIC for Candida glabrata isolate 32930; assay type: functional; settings: route intraperitoneal
# [6] = test system: Nakaseomyces glabratus; test: Fungistatic activity against Candida glabrata isolate 37661 infected in ICR/Swiss neutropenic mouse after 24 hrs; assay type: functional; method in brief: as §1
# [7] = test system: Nakaseomyces glabratus; test: Antifungal activity against Candida glabrata isolate 5592 by CLSI method; assay type: functional
# Method in brief: (§3)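 Broth microdilution MIC per CLSI M27-A2. Two endpoints were read against the drug-free control well: partial inhibition (M1, CLSI recommended) and complete inhibition (M2). Tests were run in duplicate on four separate occasions, and the value is the mean.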
# [8] = test system: Nakaseomyces glabratus; test: Antifungal activity against Candida glabrata isolate 35315 infected in ICR/Swiss neutropenic mouse assessed as dose required for 1-log kill after 24 hrs; assay type: functional
# Method in brief: (§4)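 Neutropenic mice (cyclophosphamide sc 150 mg/kg day −4, 100 mg/kg day −1 and +2) infected iv by tail vein 2 h before therapy. Micafungin given ip every 24 h for 4 days at six fourfold-spaced dose levels, 0.078–80 mg/kg/24 h, 3 mice per group. Kidney CFU read at 96 h. Hill-model fit; dose giving 1 log10 below start-of-therapy burden.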
# [9] = AUC in healthy human at 100 mg/day; assay type: ADME, organism-based; settings: plasma
# [10] = Ratio of AUC in ICR/Swiss neutropenic mouse at 1-Log kill dose of 1.69 mg/kg, ip after 24 hrs to MIC for Candida glabrata isolate 32930; assay type: functional; settings: route intraperitoneal
# [11] = test system: Nakaseomyces glabratus; test: Fungistatic activity against Candida glabrata isolate 32930 infected in ICR/Swiss neutropenic mouse after 24 hrs; assay type: functional; method in brief: as §1
# [12] = test system: Nakaseomyces glabratus; test: Fungistatic activity against Candida glabrata isolate 33609 infected in ICR/Swiss neutropenic mouse after 24 hrs; assay type: functional; method in brief: as §1
# [13] = Ratio of fAUC in ICR/Swiss neutropenic mouse at static dose of 2.84 mg/kg, ip after 24 hrs to MIC for Candida albicans isolate K1; assay type: functional; settings: route intraperitoneal
# [14] = Ratio of AUC in ICR/Swiss neutropenic mouse at 1-Log kill dose of 2.0 mg/kg, ip after 24 hrs to MIC for Candida glabrata isolate 5376; assay type: functional; settings: route intraperitoneal
# [15] = Ratio of AUC in ICR/Swiss neutropenic mouse at 1-Log kill dose of 4.60 mg/kg, ip after 24 hrs to MIC for Candida albicans isolate 98-17; assay type: functional; settings: dose 4.6 mg/kg; route intraperitoneal
# [16] = Ratio of AUC in ICR/Swiss neutropenic mouse at 1-Log kill dose of 3.77 mg/kg, ip after 24 hrs to MIC for Candida glabrata isolate 35315; assay type: functional; settings: route intraperitoneal
# [17] = test system: Nakaseomyces glabratus; test: Antifungal activity against Candida glabrata isolate 32930 infected in ICR/Swiss neutropenic mouse assessed as dose required for 1-log kill after 24 hrs; assay type: functional; method in brief: as §4
# [18] = test system: Nakaseomyces glabratus; test: Antifungal activity against Candida glabrata isolate 5592 infected in ICR/Swiss neutropenic mouse assessed as dose required for 1-log kill after 24 hrs; assay type: functional; method in brief: as §4
# [19] = Ratio of fAUC in ICR/Swiss neutropenic mouse at 1-Log kill dose of 4.60 mg/kg, ip after 24 hrs to MIC for Candida albicans isolate 98-17; assay type: functional; settings: dose 4.6 mg/kg; route intraperitoneal
# [20] = Ratio of AUC in ICR/Swiss neutropenic mouse at static dose of 1.34 mg/kg, ip after 24 hrs to MIC for Candida glabrata isolate 513; assay type: functional; settings: route intraperitoneal
# [21] = Ratio of fAUC in ICR/Swiss neutropenic mouse at static dose of 2.18 mg/kg, ip after 24 hrs to MIC for Candida glabrata isolate 34341; assay type: functional; settings: route intraperitoneal
# [22] = Ratio of AUC in ICR/Swiss neutropenic mouse at static dose of 2.18 mg/kg, ip after 24 hrs to MIC for Candida glabrata isolate 34341; assay type: functional; settings: route intraperitoneal
# [23] = Ratio of fAUC in ICR/Swiss neutropenic mouse at 1-Log kill dose of 1.40 mg/kg, ip after 24 hrs to MIC for Candida glabrata isolate 33609; assay type: functional; settings: dose 1.4 mg/kg; route intraperitoneal
# [24] = test system: Candida albicans; test: Antifungal activity against Candida albicans isolate K1 infected in ICR/Swiss neutropenic mouse assessed as dose required for 1-log kill after 24 hrs; assay type: functional; method in brief: as §4
# [25] = test system: Nakaseomyces glabratus; test: Antifungal activity against Candida glabrata; assay type: functional; method in brief: as §3
# [26] = (§5) Cmax in Candida infected ICR/Swiss neutropenic mouse at 20 mg/kg, ip; assay type: ADME, organism-based; design: dose 20 mg/kg, route intraperitoneal; settings: ICR/Swiss, in vivo; method in brief: as §2
# [27] = test system: Mus musculus; test: as §5; assay type: ADME, organism-based; design: dose 20 mg/kg, route intraperitoneal; settings: in vivo; method in brief: as §2
# [28] = test system: Nakaseomyces glabratus; test: Antifungal activity against Candida glabrata isolate 32930 by CLSI method; assay type: functional; method in brief: as §3
# [29] = species: Homo sapiens; test: fAUC in healthy human at 100 mg/day; assay type: ADME, organism-based; settings: in vivo
# [30] = Ratio of AUC in ICR/Swiss neutropenic mouse at static dose of 2.53 mg/kg, ip after 24 hrs to MIC for Candida albicans isolate 98-17; assay type: functional; settings: route intraperitoneal
# [31] = test system: Candida albicans; test: Fungistatic activity against Candida albicans isolate 98-17 infected in ICR/Swiss neutropenic mouse after 24 hrs; assay type: functional; method in brief: as §1
# [32] = Ratio of AUC in ICR/Swiss neutropenic mouse at static dose of 1.80 mg/kg, ip after 24 hrs to MIC for Candida glabrata isolate 5592; assay type: functional; settings: dose 1.8 mg/kg; route intraperitoneal
# [33] = Ratio of fAUC in ICR/Swiss neutropenic mouse at 1-Log kill dose of 5.46 mg/kg, ip after 24 hrs to MIC for Candida glabrata isolate 5592; assay type: functional; settings: route intraperitoneal
# [34] = test system: Nakaseomyces glabratus; test: Antifungal activity against Candida glabrata isolate 33616 infected in ICR/Swiss neutropenic mouse assessed as dose required for 1-log kill after 24 hrs; assay type: functional; method in brief: as §4
# [35] = test system: Candida albicans; test: Antifungal activity against Candida albicans isolate 98-17 by CLSI method; assay type: functional; method in brief: as §3
# [36] = Half life in Candida infected ICR/Swiss neutropenic mouse at 20 mg/kg, ip; assay type: ADME, organism-based; design: dose 20 mg/kg, route intraperitoneal; settings: in vivo; method in brief: as §2
smiles,measurement,setting,value
"CCCCCOc1ccc(-c2cc(-c3ccc(C(=O)N[C@H]4C[C@@H](O)[C@@H](O)NC(=O)[C@@H]5[C@@H](O)[C@@H](C)CN5C(=O)[C@H]([C@H](O)CC(N)=O)NC(=O)[C@H]([C@H](O)[C@@H](O)c5ccc(O)c(OS(=O)(=O)O)c5)NC(=O)[C@@H]5C[C@@H](O)CN5C(=O)[C@H]([C@@H](C)O)NC4=O)cc3)no2)cc1 [MICAFUNGIN] (X1-[Orn(4R-OH,5R-OH)]T[Hyp][hTyr(3S-OH,4S-OH,3'-OSO3H)][Gln(3R-OH)][Pro(3S-OH,4S-Me)]; lactam 1-C)",fAUC/MIC,[1],2.5
same,Activity,[2],1.8 mg/kg
same,Cmax,[3],53000 ng/mL
same,fAUC/MIC,[4],2.8
same,RatioAUC/MIC,[5],236
same,Activity,[6],9.25 mg/kg
same,MIC,[7],0.03 µg/mL
same,MIC50,[7],0.016 µg/mL
same,Activity,[8],3.77 mg/kg
same,AUC,[9],126 µg·h/mL
same,RatioAUC/MIC,[10],3107
same,Activity,[11],0.06 mg/kg
same,Activity,[12],0.41 mg/kg
same,fAUC/MIC,[13],13
same,RatioAUC/MIC,[14],7886
same,RatioAUC/MIC,[15],4233
same,RatioAUC/MIC,[16],1733
same,Activity,[17],1.69 mg/kg
same,Activity,[18],5.46 mg/kg
same,fAUC/MIC,[19],10.6
same,RatioAUC/MIC,[20],2467
same,fAUC/MIC,[21],2.51
same,RatioAUC/MIC,[22],1003
same,fAUC/MIC,[23],6.5
same,Activity,[24],4.08 mg/kg
same,MIC50,[25],0.015 µg/mL
same,MIC90,[25],0.015 µg/mL
same,Cmax,[26],28000 ng/mL
same,Cmax,[27],28000 ng/mL
same,MIC,[28],0.016 µg/mL
same,MIC50,[28],0.008 µg/mL
same,fAUC,[29],0.32 µg·h/mL
same,RatioAUC/MIC,[30],2333
same,Activity,[31],2.53 mg/kg
same,RatioAUC/MIC,[32],3333
same,fAUC/MIC,[33],25
same,Activity,[34],7.89 mg/kg
same,MIC,[35],0.06 µg/mL
same,MIC50,[35],0.03 µg/mL
same,half-life,[36],13 h
